Assay: Toxicity liver stage against HepG2, at 10uM
Assay type: cell-based
Set-up: test concentration 10 uM, cell line HepG2-A16-CD81EGFP
Conditions: human, HepG2-A16-CD81EGFP cells; read-out: INHIBITION
In short: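 Uninfected HepG2-A16-CD81EGFP cells, 3 × 10^3 per well, 1536-well, plated on prespotted compound at 10 μM final, parasite-free screening media added to match infected plates; puromycin 10 μM positive, DMSO 0.5% negative; run in parallel with 48 h PbLuc assay at 37 °C, 5% CO2; viability by CellTiter-Glo luminescence, normalized to controls.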

Row | SMILES | cytotoxicity at 10 µM [%]
1 | COc1ccc(C(=O)C2CCCN(Cc3ccon3)C2)c(OC)c1 (centres undefined) | -4.46
2 | CCOCCCNC(=O)C1(C)CCC(=O)N1Cc1ccccc1F (centres undefined) | -5.57
3 | CCN(CC)CCNC(=O)CCc1c(C)nn(-c2cccc(Cl)c2)c1C | -5.34
4 | CC(C)CC(=O)N1CC(=O)N(Cc2ccco2)CC(O)C1 (centres undefined) | -8.23
5 | COc1c(C(N)=O)cn(C)c1-c1nc2cc(NC(C)=O)ccc2n1C | -46.5
6 | CN1C(=O)COc2ccc(C(=O)Cn3cnc4ccsc4c3=O)cc21 | 8.69
7 | CC(C)n1cc(C(=O)NCCN(C)C)c2n[nH]c(=O)c-2c1 | 9.06
8 | CN1CCN(CC2CC2)C(=O)C12CCN(c1nccs1)CC2 | -6.01
9 | CN1Cc2ccccc2CC2(CCN(c3ncccn3)CC2)C1=O | -7.42
10 | CN1CCN(Cc2ccco2)Cc2cccnc21 | 2.04
11 | Cn1nc(COCC2CC2)c2c1CCN(C(=O)c1ccno1)C2 | 6.8
12 | CNC(=O)[C@H]1CC[C@@H]2[C@@H](CCN2c2ncccn2)O1 | 6.25
13 | O=S(=O)(C1CC1)N1CC[C@]2(C[C@@H](OCC3CCOCC3)CO2)C1 | 8.13
14 | COC[C@@]12CCO[C@@H]1CCN(C(=O)Cc1ccc(C)cc1)C2 | 1.47
15 | Oc1nnc(-c2cccs2)c2sc(N3CCCC3)nc12 | -2.73
16 | CCn1nc(C)c2nc(C(C)C)nc(NCC(=O)N3CCOCC3)c21 | 3.07
17 | CC(C)CC(=O)N1CCC(Nc2nc(O)cc(-c3ccsc3)n2)CC1 | 11.3
18 | CC(=O)N1CCCC(c2cnc(-c3c(C)nn(C)c3C)cn2)C1 (centres undefined) | 1.95
19 | O=C(c1ccc(Cl)cc1)N1CCC(N2CCCOC2=O)CC1 | 11.1
20 | CN1CC(=O)N(C2CCCNC2)Cc2c(NC3CCC3)ncnc21 (centres undefined) | 3.96
21 | O=C(Nc1c(N2CCCC2)cccc1N1CCCC1)c1cnccn1 | -50.9
22 | CC(C)c1nc2n(n1)CC(Nc1ncnc3c1CCC3)CC2 (centres undefined) | -49.1

Row | SMILES | cytotoxicity at 10 µM [%]
23 | CC(C#N)CN(C)Cc1cc(Cl)cc2cccnc12 (centres undefined) | -48.5
24 | Cc1ccc(C2CCCN2Cc2nc(-c3ccco3)no2)cc1 (centres undefined) | 26.1
25 | Cc1nnc2n1CCN(Cc1nc3ccccc3o1)C2 | -6.48
26 | N#CC1(NC(=O)Cc2cc(Cl)c3c(c2)OCCO3)CCC1 | -8.05
27 | Cn1ccnc1CCNS(=O)(=O)c1ccc(Br)cc1 | 3.32
28 | O=C(NCCOc1ccccc1)c1ccc2c(c1)C(=O)NC2=O | 4.98
29 | O=C(CNc1ccccc1Cl)Nc1cc(-n2cnnn2)ccc1F | -4.38
30 | Cc1cccc(CNc2cncc(-n3cccn3)n2)c1 | -7.09
31 | Cc1ccc(C(=O)NCCCS(C)(=O)=O)c(=O)[nH]1 | -7.6
32 | CCCn1nc2c(cc1=O)CN(Cc1cc(C)no1)CC2 | -11.6
33 | CNC(=O)NC(C)c1nc(-c2ccc(Br)cc2)no1 (centres undefined) | 7.71
34 | CN(Cc1cnn(C)c1)C(=O)CN1CCCC1Cn1cncn1 (centres undefined) | 12.6
35 | N#Cc1cccc(CNc2cc(CO)ccc2Cl)c1 | 11.5
36 | CN(C)C(=O)Cc1nc(CN2CCCC2Cn2cccn2)cs1 (centres undefined) | 4.79
37 | CCNC(=O)CN1CCN(c2cc(C)nc(-c3ccncc3)n2)CC1 | 5.63
38 | Cn1cc(NC(=O)NCc2ccoc2)ccc1=O | 4.14
39 | CSCC(=O)N(C)Cc1ccccc1 | -2.34
40 | Fc1ccc(NCc2nnsc2Cl)c(OC(F)F)c1 | 0.811
41 | CCc1nc(C)ncc1C(=O)N1CCN(CC)c2ccccc21 | -10.1
42 | CCCN(CC1CC1)S(=O)(=O)c1ccc(NC(C)=O)cc1 | 9.35
43 | CCc1n[nH]c(=O)c(C(=O)N2CCOC3(CCCC3)C2)c1CC | 13.3
44 | CN(C)C(=O)CCNC(=O)NCc1ccc(Br)cc1Cl | 2.96

Row | SMILES | cytotoxicity at 10 µM [%]
45 | COc1ccccc1NC(=O)NC1(c2noc(CN(C)C)n2)CCCC1 | -5.22
46 | Cc1cc(C)n(-c2ccc(C(C)NS(=O)(=O)CCCS(C)(=O)=O)cc2)n1 (centres undefined) | 7.04
47 | Cc1ccccc1C(C)CC(=O)N1CC[C@H](O)C1 (some centres undefined) | -49.7
48 | CN(C)C1CCN(C(=O)CCc2cc(Br)cs2)CC1 | -18
49 | CC(=O)N1CCC(NC(=O)c2ccc3c(c2O)OC(C)(C)C3)CC1 | 0.519
50 | CCc1nc(CNCC2(C(N)=O)CCOCC2)cs1 | -3.97
51 | Cn1cc(C(=O)N2C[C@@H]3CN(S(C)(=O)=O)CCO[C@@H]3C2)cn1 | 8.9
52 | Cc1csc(CN2CCC3(CC2)COC(COc2ccccn2)C3)n1 (centres undefined) | -113
53 | COCC(=O)NCc1cc(=O)n2c(n1)CN(Cc1ccco1)CCC2 | -89.3
54 | CN(C)C(=O)CNC(=O)c1ccn(-c2ccc3ccccn23)n1 | 0.74
55 | O=C1CC[C@@H]2[C@@H](CCN2C(=O)c2ccsc2)N1CC1CC1 | -10.9
56 | CN(Cc1cc(C(C)(C)C)n[nH]1)Cc1c[nH]nc1-c1ccc(F)cc1 | -4.83
57 | CNC(C(=O)N1CCC(c2nccn2C(C)C)CC1)c1ccccc1 (centres undefined) | 0.258
58 | Oc1ccccc1N1CCN(c2ncnc3sc4c(c23)CCNC4)CC1 | 4.36
59 | Cc1nc2c(C)cccc2cc1C(=O)N1CCC2(CCNCC2)CC1 | -8.37
60 | CCCn1c(C)c(CC(=O)N(C)CCO)c2c1CC(C)(C)CC2=O | -3.64
61 | O=C(Cn1[nH]c2ccccc2c1=O)N1CCCC(CC2CC2)(C(=O)O)C1 (centres undefined) | 3.15
62 | Cc1cc(N2CCCN3CCC[C@H]3C2)n2nc(C)c(C)c2n1 | 4.37
63 | COc1ccc(C(=O)N2CCOC(Cc3cccc(C(F)(F)F)c3)C2)o1 (centres undefined) | -0.869
64 | O=C1CCC2(CCCN(C(=O)c3ccoc3)C2)CN1CCc1c[nH]cn1 (centres undefined) | 4.54
65 | CCCSc1ncc(CN2CCN(C)C(=O)C2C)cn1 (centres undefined) | 7.75
66 | Cc1nonc1CN1CC[C@@](O)(C2CCOCC2)[C@H](C)C1 | 7.31

Row | SMILES | cytotoxicity at 10 µM [%]
67 | CC(=O)c1cc(CC(=O)N2CCN(CCOc3ccccc3)CC2)cs1 | -5.48
68 | CC(C)N1CCCC(C(=O)N2CCN(c3cnn(C)c(=O)c3)CC2)C1 (centres undefined) | -3.75
69 | CCN(Cc1noc(C2CC2)n1)C(=O)c1onc2ccccc12 | 1.61
70 | CC1(C)CN(Cc2cc(C3CCCCC3)no2)CC[C@]1(C)O | -4.59
71 | COCc1nc(Cn2ncn3cccc3c2=O)no1 | -8.98
72 | CCN(CCO)C[C@@H]1CN(C(=O)c2sc3ccccc3c2C)C[C@@H]1CO | -10.6
73 | Cc1cc(N2CCC(CO)(CC3CCCCO3)CC2)c2ccccc2n1 (centres undefined) | 4.46
74 | CCC[C@H]1CN(c2nc(CO)cs2)C[C@@H]1NC(=O)C1CCC1 | 6.07
75 | CCC1(O)CCCN(c2nc(C(C)(C)C)nc3c2cnn3C)C1 (centres undefined) | -52.9
76 | Cc1cc(N(C)CCn2ccnc2C)n2nccc2n1 | 4.09
77 | Cc1nsc(NC(=O)N2CCCCC2CCCO)n1 (centres undefined) | -46.3
78 | NC(=O)c1ccc(OCCCN2CCC3(CC2)OCCCC3O)cc1 (centres undefined) | -1.18
79 | CC(C(=O)N1CCCN(Cc2cnn(C(C)C)c2)CC1)n1ccnc1 (centres undefined) | -11.8
80 | CS(=O)(=O)NCC1CCCN(C(=O)COCC2CC2)C1 (centres undefined) | 4.28
81 | COc1ncccc1CNC(=O)N(Cc1ccc(F)cc1F)C1CC1 | 0.139
82 | COCCNC(=O)CN1CCC(N2CCN(C)C2=O)CC1 | 0.621
83 | OC(COCc1ccccc1Cl)CN1CCC(c2ccn[nH]2)CC1 (centres undefined) | -15.1
84 | CCc1ncc2c(n1)CN(C(C)C(=O)Nc1ccc(Cl)cn1)CC2 (centres undefined) | -0.915
85 | Cc1nc(CN(C)C2CCN(Cc3nc4ccccc4n3C)C2)no1 (centres undefined) | -9.26
86 | Cc1nn(C)c(C)c1C1CCCN1CC(=O)Nc1cccnc1 (centres undefined) | -31.7
87 | CC(C)c1nnc(CN2CCCC2Cn2cncn2)o1 (centres undefined) | -11.1
88 | COc1ccc(-n2ccc(C(=O)N3CCC(C(N)=O)C3)n2)cc1 (centres undefined) | -6.04

Row | SMILES | cytotoxicity at 10 µM [%]
89 | COc1cccc(OCCNCc2c(C)nn(C)c2N(C)C)c1 | 1.25
90 | O=C(Nc1ccccc1)C1=NOC2(CCNCC2)C1 | 5.77
91 | COc1cc(N2CCCn3cnc(COC(C)C)c3C2)ncn1 | -5.3
92 | O=C(NCc1cccnc1)[C@H]1C[C@@H]2CCN(c3ccncn3)C[C@H]2O1 | 7.95
93 | O=C(CN1CC(c2nc(C3CC3)no2)C1)NCC1CCCO1 (centres undefined) | -6.66
94 | Cc1nc(CN2C[C@@H]3CCCO[C@@H]3[C@H](NC(=O)CC3CC3)C2)cs1 | 9.2
95 | O=C(c1cnccn1)N1CCN2C[C@H](Oc3cccc(F)c3)C[C@H]2C1 | 11.7
96 | Fc1cccc(CN2CCC3(CCN3c3ncccn3)C2)c1 (centres undefined) | 15.3
97 | CCn1ncc2c1C(COCC1CC1)N(Cc1c(C)noc1C)CC2 (centres undefined) | 12.3
98 | Cc1nnc(N2C[C@H](OCc3cccnc3)[C@H]3OCCC[C@H]32)s1 | 10.8
99 | c1cc(CO[C@@H]2CN(Cc3ccoc3)[C@@H]3CCCO[C@@H]32)ccn1 | -102
100 | CN(C)C(=O)N1CCC(c2nc3ccc(N4CCCC4)cn3n2)CC1 | 3.16
101 | CCN1C[C@@H]2CN(c3cc(OC)ncn3)CCC[C@]2(C(=O)O)C1 | -2.58
102 | Cc1ccnc(C(=O)N2C[C@@H]3CN(S(C)(=O)=O)CCO[C@@H]3C2)c1 | -3.92
103 | Cc1ccc(CC(=O)N2CC[C@@H]3CN(CCN(C)C)CCO[C@@H]3C2)cc1 | 2.73
104 | CC(C)NC(=O)[C@H]1C[C@@H]2[C@@H](C1)OCCN2CC1CC1 | -6.13
105 | O=C(c1cccnc1)N1CCn2nnc(COc3cccnc3)c2C1 | 3.34
106 | CNC(=O)c1ccc(CN(C(C)C)C(C)C)o1 | -1.88
107 | CCC(C)(C)NC(=O)c1ncn2c1CN(C)S(=O)(=O)c1ccccc1-2 | -137
108 | Cc1ncc2c(n1)CN(C=C1NN=C(c3occc3C)O1)CC2 | -2.7
109 | O=C(c1ccc2c(c1)[nH]c(=O)n2C1CCC(O)CC1)N1CCOCC1 (centres undefined) | -41.4

From ChEMBL document CHEMBL4513216, “Probing the Open Global Health Chemical Diversity Library for Multistage-Active Starting Points for Next-Generation Antimalarials” (ACS Infect Dis, 2020)
